Series [1] can be described thus: Antimicrobial activity aagainst Mycobacterium sp. Mc2 in presence of acetate. The class given is functional.
A short description of series [2]: Antimicrobial activity aagainst Mycobacterium sp. Mc2 in log phase assessed as inhibition of growth. The class given is functional. In a few lines:
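Agar dilution along the lines of NCCLS guidance, run in duplicate on log-phase cultures. MIC is the lowest compound concentration that gives complete inhibition of bacterial growth.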

In series [3] the test system is Mycobacterium tuberculosis. The series can be described thus: Antimicrobial activity aagainst Mycobacterium tuberculosis ATCC 14468 in log phase by agar dilution method. It counts as functional. In a few lines:
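M. tuberculosis log-phase cultures were tested by agar dilution following NCCLS-type guidance, in duplicate. MIC was taken as the lowest concentration giving complete inhibition of bacterial growth.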

For series [4], the target named is T1, Isocitrate lyase (Mycobacterium tuberculosis) (UniProt P9WKK7).
T1 sequence (whole entry): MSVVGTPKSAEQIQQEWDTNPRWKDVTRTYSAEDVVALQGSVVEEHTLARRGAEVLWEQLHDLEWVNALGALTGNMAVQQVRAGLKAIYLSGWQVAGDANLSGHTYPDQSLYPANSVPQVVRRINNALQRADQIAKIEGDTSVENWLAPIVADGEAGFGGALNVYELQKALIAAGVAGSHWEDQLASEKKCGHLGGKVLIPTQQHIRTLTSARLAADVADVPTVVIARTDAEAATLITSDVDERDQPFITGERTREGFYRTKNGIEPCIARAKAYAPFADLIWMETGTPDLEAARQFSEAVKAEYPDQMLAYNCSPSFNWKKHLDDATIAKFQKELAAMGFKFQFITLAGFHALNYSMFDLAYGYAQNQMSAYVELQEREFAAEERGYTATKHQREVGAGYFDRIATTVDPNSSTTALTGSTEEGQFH
Briefly: Percent inhibition of Mycobacterium tuberculosis isocitrate lyase (ICL) at 10 uM. The method, boiled down: (§1)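 Isocitrate lyase activity was measured at 37 °C with phenylhydrazine present, reading glyoxylate-phenylhydrazone formation at 324 nm. Percent inhibition was determined at a single concentration.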

A short description of series [5]: Cytotoxicity against african green monkey Vero cells after 72 hrs by MTT assay. The following applies: chlorocebus sabaeus. The class given is cell-based. (Formazan colour is commonly taken as a measure of viable cells.)
Series [6] concerns Mycobacterium tuberculosis. The series can be described thus: Antimicrobial activity aagainst Mycobacterium tuberculosis ATCC 14468 in starved phase by agar dilution method. The class given is functional. The method, boiled down: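 Six-week nutrient-starved M. tuberculosis cells were tested by agar dilution in duplicate, following a literature procedure. MIC was taken as the lowest concentration giving complete inhibition of growth.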
(In agar dilution, organisms are placed on agar that contains the substance at set levels.)

The target in series [7] is T1, Isocitrate lyase (Mycobacterium tuberculosis). The series can be described thus: Percent inhibition of Mycobacterium tuberculosis isocitrate lyase (ICL) at 100 uM. The method, boiled down: as §1

In brackets after ≈: the same amount, converted by molar mass.

What is called MIC is the lowest concentration found to suppress growth. Take `O=C(N/N=C/c1ccco1)c1ccc([N+](=O)[O-])o1`: the results for the MIC in series [1], in series [2] and in series [3] were 25.1 µM, 50.2 µM (≈ 12.5 µg/mL) and 25.1 µM (≈ 6.25 µg/mL), respectively.
As a reminder, the inhibition is the relative decrease from the control value, in per cent. A word on the CC50: it is the concentration that lowers cell viability or growth by half. Turning to `C/C(=N\NC(=O)c1ccc([N+](=O)[O-])o1)c1ccc(F)cc1`, the MIC in series [1] is 42.9 µM; in series [6], 21.5 µM (≈ 6.25 µg/mL); in series [2], 21.5 µM (≈ 6.25 µg/mL); in series [3], 5.35 µM (≈ 1.56 µg/mL). Also, in series [4], the inhibition is 28.1%. This compound had a CC50 at 72 h in series [5] of 215 µM.
Consider `C/C(=N\NC(=O)c1ccc([N+](=O)[O-])o1)c1ccc(Br)cc1`, for which the minimal inhibitory concentration (MIC) in series [1] was 4.43 µM; in series [6], 17.8 µM (≈ 6.25 µg/mL); in series [2] it was 17.8 µM (≈ 6.25 µg/mL); in series [3] it was 8.88 µM (≈ 3.13 µg/mL). Besides, the inhibition in series [4] is 73.1%. In series [5], the CC50 at 72 h was above 178 µM.
As for `O=C(N/N=C/c1ccc(F)cc1)c1ccc([N+](=O)[O-])o1`, the MIC in series [1] was determined as 45.1 µM; in series [2] it was 90.2 µM (≈ 25 µg/mL); in series [3], 22.5 µM (≈ 6.25 µg/mL).
As to `O=C(N/N=C/c1ccccc1[N+](=O)[O-])c1ccc([N+](=O)[O-])o1`, the MIC turned out to be 10.3 µM in series [1], 41.1 µM (≈ 12.5 µg/mL) in series [6], 10.3 µM (≈ 3.13 µg/mL) in series [2] and 10.3 µM (≈ 3.13 µg/mL) in series [3]. Also, the inhibition in series [4] stood at 46.8%. The CC50 at 72 h in series [5] came to 206 µM.
Regarding `O=C(N/N=C/c1ccc(Cl)cc1)c1ccc([N+](=O)[O-])o1`, the MIC in series [1] amounted to 10.7 µM; in series [2], 42.6 µM (≈ 12.5 µg/mL); in series [3], 21.3 µM (≈ 6.25 µg/mL).
For the compound `C/C(=N\NC(=O)c1ccc([N+](=O)[O-])o1)c1ccc([N+](=O)[O-])cc1`, the MIC in series [1] came to 19.6 µM; in series [6], 19.6 µM (≈ 6.25 µg/mL); in series [2] it was 19.6 µM (≈ 6.25 µg/mL); in series [3], 9.84 µM (≈ 3.13 µg/mL). The inhibition in series [4] was determined as 48.9%. Further, the half-maximal cytotoxic concentration (CC50) at 72 h in series [5] is above 197 µM.
Take `O=C(N/N=C/c1ccccc1)c1ccc([N+](=O)[O-])o1`: the MIC came to 48.2 µM in series [1], 192 µM (≈ 49.8 µg/mL) in series [2] and 48.2 µM (≈ 12.5 µg/mL) in series [3].
Take `O=C(N/N=C/c1ccc([N+](=O)[O-])o1)c1ccc([N+](=O)[O-])o1`: the MIC is 5.3 µM in series [1], 10.6 µM (≈ 3.13 µg/mL) in series [6], 0.68 µM (≈ 0.2 µg/mL) in series [2] and 2.65 µM (≈ 0.78 µg/mL) in series [3]. Also, the inhibition in series [4] came to 86.8%. Besides, the CC50 at 72 h in series [5] stood at 213 µM.
In the case of `COc1cc(/C=N/NC(=O)c2ccc([N+](=O)[O-])o2)ccc1O`, the minimal inhibitory concentration (MIC) in series [1] was found to be 20.5 µM; in series [2] it was 81.9 µM (≈ 25 µg/mL); in series [3] it was 41 µM (≈ 12.5 µg/mL).
`CO[C@H]1/C=C/O[C@@]2(C)Oc3c(C)c(O)c4c(O)c(c(/C=N/N5CCN(C)CC5)c(O)c4c3C2=O)NC(=O)/C(C)=C\C=C\[C@H](C)[C@H](O)[C@@H](C)[C@@H](O)[C@@H](C)[C@H](OC(C)=O)[C@@H]1C` [RIFAMPIN]: the minimal inhibitory concentration (MIC) is above 15.2 µM in series [1], above 15.2 µM in series [6], 1.89 µM (≈ 1.56 µg/mL) in series [2] and 0.48 µM (≈ 0.395 µg/mL) in series [3]. In series [5], the CC50 at 72 h was above 75.9 µM.
Take `Cc1ccc(/C=N/NC(=O)c2ccc([N+](=O)[O-])o2)cc1`: the MIC in series [1] turned out to be 22.9 µM; in series [6], 91.5 µM (≈ 25 µg/mL); in series [2] it was 45.7 µM (≈ 12.5 µg/mL); in series [3], 11.4 µM (≈ 3.13 µg/mL). The same compound displayed an inhibition in series [4] of 19.8%. In addition, in series [5], the CC50 at 72 h is above 229 µM.
Turning to `NNC(=O)c1ccncc1` [ISONIAZID], the MIC in series [1] is above 91.1 µM; in series [6], above 91.1 µM; in series [2], 45.6 µM (≈ 6.25 µg/mL); in series [3], 0.72 µM (≈ 0.0987 µg/mL). In series [5], this compound came in with a cytotoxic concentration (CC50) at 72 h above 456 µM.
`C/C(=N\NC(=O)c1ccc([N+](=O)[O-])o1)c1ccccc1O`: the MIC in series [1], in series [2] and in series [3] was above 43.2 µM each time.
For `C/C(=N\NC(=O)c1ccc([N+](=O)[O-])o1)c1ccc(C)cc1`, the MIC amounted to 43.5 µM in series [1], 43.5 µM (≈ 12.5 µg/mL) in series [6], 43.5 µM (≈ 12.5 µg/mL) in series [2] and 10.9 µM (≈ 3.13 µg/mL) in series [3]. The compound also showed an inhibition in series [4] of 32.5%. Further, in series [5], the CC50 at 72 h was above 218 µM.
On to `O=C(N/N=C/c1ccc(O)cc1)c1ccc([N+](=O)[O-])o1`, for which the figures for the MIC in series [1], in series [2] and in series [3] were 45.4 µM, above 45.4 µM and above 45.4 µM, respectively.
Turning to `O=C(N/N=C/c1ccc([N+](=O)[O-])cc1)c1ccc([N+](=O)[O-])o1`, the minimal inhibitory concentration (MIC) is 20.6 µM in series [1], 82.2 µM (≈ 25 µg/mL) in series [2] and 20.6 µM (≈ 6.25 µg/mL) in series [3].
Regarding `O=C(O)CC[N+](=O)[O-]`, the inhibition in series [7] was 63.2%.
For the compound `COc1ccc(/C=N/NC(=O)c2ccc([N+](=O)[O-])o2)cc1`, the MIC in series [1] was found to be 21.6 µM; in series [2] it was 43.2 µM (≈ 12.5 µg/mL); in series [3], 21.6 µM (≈ 6.25 µg/mL).
In the case of `O=C(N/N=C/c1cccc(Br)c1)c1ccc([N+](=O)[O-])o1`, the MIC in series [1] was 37 µM; in series [2], 37 µM (≈ 12.5 µg/mL); in series [3], 18.5 µM (≈ 6.25 µg/mL).
With `O=C(N/N=C/c1ccc(Br)cc1)c1ccc([N+](=O)[O-])o1`, the values for the MIC in series [1], in series [2] and in series [3] were 37 µM, 73.9 µM (≈ 25 µg/mL) and 18.5 µM (≈ 6.25 µg/mL), respectively.
On to `O=C(N/N=C/c1c(Cl)cccc1Cl)c1ccc([N+](=O)[O-])o1`, for which the results for the MIC in series [1], in series [2] and in series [3] were 38.1 µM, 76.2 µM (≈ 25 µg/mL) and 19 µM (≈ 6.25 µg/mL), respectively.
As to `C/C(=N\NC(=O)c1ccc([N+](=O)[O-])o1)c1ccccc1`, the minimal inhibitory concentration (MIC) in series [1] is 45.7 µM; in series [6], 45.7 µM (≈ 12.5 µg/mL); in series [2], 45.7 µM (≈ 12.5 µg/mL); in series [3], 11.4 µM (≈ 3.13 µg/mL). Also, the inhibition in series [4] came out at 34.9%. Moreover, in series [5], the CC50 at 72 h was above 229 µM.
Take `O=C(N/N=C/c1ccccc1C(F)(F)F)c1ccc([N+](=O)[O-])o1`: the MIC in series [1] amounted to 9.56 µM; in series [6], 19.1 µM (≈ 6.25 µg/mL); in series [2], 4.76 µM (≈ 1.56 µg/mL); in series [3] it was 4.76 µM (≈ 1.56 µg/mL). This compound also displayed an inhibition in series [4] of 30.1%. In series [5], this compound displayed a CC50 at 72 h above 191 µM.

These data come from ChEMBL document CHEMBL1208755, “5-Nitro-2-furoic acid hydrazones: design, synthesis and in vitro antimycobacterial evaluation against log and starved phase cultures” (Bioorg Med Chem Lett, 2010).
